Converted amounts (≈) assume the structure as drawn. Where only a bound is given, the exact number is not on record here.

Broadly, the MIC is the lowest concentration found to suppress growth. Read a high MIC as a less susceptible organism.

In one assay the test system is Acinetobacter baumannii. Kind of assay: Antibacterial activity against gram-negative Acinetobacter baumannii AB250 by CLSI method. The format is functional. The procedure, abridged:
(§1)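 Broth microdilution MIC per CLSI in cation-adjusted Mueller Hinton broth, prepared fresh and held at 4 °C. Defibrinated horse blood added where appropriate. Compounds serially diluted in sterile deionized water. Strains from ATCC unless otherwise noted. Runs accepted when comparator antibiotics fell within QC ranges for ATCC quality control strains.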
Regarding `CN(C)[C@@H]1C(O)=C(C(N)=O)C(=O)[C@@]2(O)C(O)=C3C(=O)c4c(O)cc([C@H]5CCCN5)c(C(F)(F)F)c4C[C@H]3C[C@@H]12`, the MIC worked out at 2 µg/mL (≈ 3.63 µM).

The next assay deals with Stenotrophomonas maltophilia. As to the kind of experiment: Antibacterial activity against gram-negative Stenotrophomonas maltophilia SM256 by CLSI method. In kind it is functional. A digest of the protocol: as §1
Take `CN(C)[C@@H]1C(O)=C(C(N)=O)C(=O)[C@@]2(O)C(O)=C3C(=O)c4c(O)cc([C@H]5CCCN5)c(C(F)(F)F)c4C[C@H]3C[C@@H]12`: the MIC was 1 µg/mL (≈ 1.81 µM).

A further assay relates to Burkholderia cenocepacia. As to the kind of experiment: Antibacterial activity against gram-negative Burkholderia cenocepacia BC240 by CLSI method. In kind it is functional. The procedure, abridged:
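Defibrinated horse blood added where appropriate. Compounds serially diluted in sterile deionized water. Strains from ATCC unless otherwise noted. Runs accepted when comparator antibiotics fell within QC ranges for ATCC quality control strains.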
`CN(C)[C@@H]1C(O)=C(C(N)=O)C(=O)[C@@]2(O)C(O)=C3C(=O)c4c(O)cc([C@H]5CCCN5)c(C(F)(F)F)c4C[C@H]3C[C@@H]12` yielded an MIC of 8 µg/mL (≈ 14.5 µM).

In the next assay the test system is Enterococcus faecalis. As to the kind of experiment: Antibacterial activity against gram-positive Enterococcus faecalis EFs327 harboring tet(M) by CLSI method. The format is functional. A digest of the protocol: (§2)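 CLSI broth microdilution MIC in fresh cation-adjusted Mueller Hinton broth, supplemented with defibrinated horse blood where appropriate. Compounds serially diluted in sterile deionized water. Runs accepted when comparator antibiotics against ATCC quality-control strains fell within recommended ranges.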
Turning to `CN(C)[C@@H]1C(O)=C(C(N)=O)C(=O)[C@@]2(O)C(O)=C3C(=O)c4c(O)cc([C@H]5CCCN5)c(C(F)(F)F)c4C[C@H]3C[C@@H]12`, the MIC was 16 µg/mL (≈ 29 µM).

The next assay has as its system Enterococcus faecium. As to the kind of experiment: Antibacterial activity against gram-positive Enterococcus faecium EFm404 harboring tet(M) by CLSI method. In kind it is functional. The procedure, abridged:
as §2
`CN(C)[C@@H]1C(O)=C(C(N)=O)C(=O)[C@@]2(O)C(O)=C3C(=O)c4c(O)cc([C@H]5CCCN5)c(C(F)(F)F)c4C[C@H]3C[C@@H]12` had an MIC of 4 µg/mL (≈ 7.25 µM).

The test system of another assay is Klebsiella pneumoniae. Kind of assay: Antibacterial activity against gram-negative Klebsiella pneumoniae KP457 harboring blacTX-M-15 extended spectrum beta-lactamase gene by CLSI method. In kind it is functional. A digest of the protocol:
as §2
Consider `CN(C)[C@@H]1C(O)=C(C(N)=O)C(=O)[C@@]2(O)C(O)=C3C(=O)c4c(O)cc([C@H]5CCCN5)c(C(F)(F)F)c4C[C@H]3C[C@@H]12`, for which the MIC worked out at 0.125 µg/mL (≈ 0.227 µM).

The subject of another assay is Proteus mirabilis. As to the kind of experiment: Antibacterial activity against gram-negative Proteus mirabilis PM385 by CLSI method. The format is functional. A digest of the protocol:
as §1
Molecule `CN(C)[C@@H]1C(O)=C(C(N)=O)C(=O)[C@@]2(O)C(O)=C3C(=O)c4c(O)cc([C@H]5CCCN5)c(C(F)(F)F)c4C[C@H]3C[C@@H]12` yielded an MIC of 0.5 µg/mL (≈ 0.907 µM).

The subject of the next assay is Pseudomonas aeruginosa. As to the kind of experiment: Antibacterial activity against gram-negative Pseudomonas aeruginosa PA555 by CLSI method. In kind it is functional. A digest of the protocol:
as §1
In turn, `CN(C)[C@@H]1C(O)=C(C(N)=O)C(=O)[C@@]2(O)C(O)=C3C(=O)c4c(O)cc([C@H]5CCCN5)c(C(F)(F)F)c4C[C@H]3C[C@@H]12` displayed an MIC of 8 µg/mL (≈ 14.5 µM).

Another assay has as its system Enterobacter cloacae. Kind of assay: Antibacterial activity against gram-negative Enterobacter cloacae EC1603 harboring tet(A) by CLSI method. In kind it is functional. A digest of the protocol: as §2
`CN(C)[C@@H]1C(O)=C(C(N)=O)C(=O)[C@@]2(O)C(O)=C3C(=O)c4c(O)cc([C@H]5CCCN5)c(C(F)(F)F)c4C[C@H]3C[C@@H]12` registered an MIC of 8 µg/mL (≈ 14.5 µM).

A further assay concerns Staphylococcus aureus. Kind of assay: Antibacterial activity against gram-positive Staphylococcus aureus SA101 by CLSI method. The format is functional. The procedure, abridged: as §1
Molecule `CN(C)[C@@H]1C(O)=C(C(N)=O)C(=O)[C@@]2(O)C(O)=C3C(=O)c4c(O)cc([C@H]5CCCN5)c(C(F)(F)F)c4C[C@H]3C[C@@H]12` displayed an MIC of 0.125 µg/mL (≈ 0.227 µM).

Another assay deals with Staphylococcus aureus. Kind of assay: Antibacterial activity against gram-positive Staphylococcus aureus SA161 harboring tet(M) by CLSI method. The format is functional. A digest of the protocol:
as §2
As to `CN(C)[C@@H]1C(O)=C(C(N)=O)C(=O)[C@@]2(O)C(O)=C3C(=O)c4c(O)cc([C@H]5CCCN5)c(C(F)(F)F)c4C[C@H]3C[C@@H]12`, 16 µg/mL (≈ 29 µM) was the least that counted as inhibitory (MIC).

For a further assay, the system named is Staphylococcus aureus. Kind of assay: Antibacterial activity against gram-positive Staphylococcus aureus SA158 harboring tet(K) by CLSI method. The format is functional. A digest of the protocol:
as §2
Regarding `CN(C)[C@@H]1C(O)=C(C(N)=O)C(=O)[C@@]2(O)C(O)=C3C(=O)c4c(O)cc([C@H]5CCCN5)c(C(F)(F)F)c4C[C@H]3C[C@@H]12`, 0.0312 µg/mL (≈ 0.0566 µM) was the least that counted as inhibitory (MIC).

Another assay concerns Streptococcus pneumoniae. As to the kind of experiment: Antibacterial activity against gram-positive Streptococcus pneumoniae SP160 harboring tet(M) by CLSI method. The format is functional. The procedure, abridged:
as §2
The molecule `CN(C)[C@@H]1C(O)=C(C(N)=O)C(=O)[C@@]2(O)C(O)=C3C(=O)c4c(O)cc([C@H]5CCCN5)c(C(F)(F)F)c4C[C@H]3C[C@@H]12` had an MIC of 1 µg/mL (≈ 1.81 µM).

A further assay concerns Escherichia coli. As to the kind of experiment: Antibacterial activity against gram-negative Escherichia coli EC107 by CLSI method. The format is functional. The procedure, abridged: as §1
In turn, `CN(C)[C@@H]1C(O)=C(C(N)=O)C(=O)[C@@]2(O)C(O)=C3C(=O)c4c(O)cc([C@H]5CCCN5)c(C(F)(F)F)c4C[C@H]3C[C@@H]12` registered an MIC of no more than 0.0156 µg/mL.

A further assay deals with Escherichia coli. As to the kind of experiment: Antibacterial activity against gram-negative Escherichia coli EC155 harboring tet(A) by CLSI method. In kind it is functional. The procedure, abridged: as §2
In turn, `CN(C)[C@@H]1C(O)=C(C(N)=O)C(=O)[C@@]2(O)C(O)=C3C(=O)c4c(O)cc([C@H]5CCCN5)c(C(F)(F)F)c4C[C@H]3C[C@@H]12` yielded an MIC of 2 µg/mL (≈ 3.63 µM).

The values are drawn from ChEMBL document CHEMBL4007456, “Heterocyclyl Tetracyclines. 1. 7-Trifluoromethyl-8-Pyrrolidinyltetracyclines: Potent, Broad Spectrum Antibacterial Agents with Enhanced Activity against Pseudomonas aeruginosa” (2017).
